ChEMBL document CHEMBL1156265, “Furo[2,3-b]pyridine-based cannabinoid-1 receptor inverse agonists: synthesis and biological evaluation. Part 1” (Bioorg Med Chem Lett, 2010)

Assays:
Cannabinoid receptor 1 = Cannabinoid receptor 1 (Homo sapiens, UniProt P21554); experiment: Inhibition of human CB1 receptor
Cannabinoid receptor 2 = Cannabinoid receptor 2 (Homo sapiens, UniProt P34972); experiment: Inhibition of human CB2 receptor
Rattus norvegicus [1] = experiment: Reduction of body weight in DIO rat assessed as weight change at 1 mg/kg, po after 18 hrs; format: functional
Outline: (§1)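 Acute study in diet-induced obese rats. A single oral dose was given and rats were monitored for 18 h. Food intake suppression and body weight change were measured relative to vehicle-treated controls.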

Rattus norvegicus [2] = experiment: Suppression of food intake in DIO rat at 1 mg/kg, po relative to control; format: functional; outline: as §1
[3] = Bioavailability in rat; format: ADME, organism-based; conditions: in vivo
[4] = Half life in rat; format: ADME, organism-based; conditions: in vivo
[5] = Plasma clearance in rat; format: ADME, organism-based
[6] = Ratio of drug level in brain to plasma in rat at 1 mg/kg, iv after 4 hrs; format: ADME, organism-based; set-up: dose 1 mg/kg, route intravenous
[7] = Drug level in rat brain at 1 mg/kg, iv after 4 hrs; format: ADME, organism-based; set-up: dose 1 mg/kg, route intravenous; conditions: read-out: Drug uptake
[8] = Drug level in rat plasma at 1 mg/kg, iv after 4 hrs; format: ADME, organism-based; set-up: dose 1 mg/kg, route intravenous; conditions: read-out: Drug uptake
[9] = Bioavailability in dog; format: ADME, organism-based, Canis lupus familiaris; conditions: in vivo
Outline: (§2)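 PK in dog and rhesus macaque. Bioavailability, plasma clearance (mL/min/kg) and terminal half-life derived from plasma drug levels.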

[10] = Half life in dog; format: ADME, organism-based, Canis lupus familiaris; conditions: in vivo; outline: as §2
[11] = Plasma clearance in dog; format: ADME, organism-based, Canis lupus familiaris; outline: as §2
[12] = Half life in rat at 3 mg/kg; format: ADME, organism-based; set-up: dose 3 mg/kg; conditions: in vivo
Rattus norvegicus [13] = experiment: Suppression of food intake in DIO rat at 3 mg/kg relative to control; format: functional
Rattus norvegicus [14] = experiment: Reduction of body weight in rat at 1 mg/kg, po after 13 days relative to control; format: functional; set-up: scale not given: the % may be the effect or the level left
Outline: (§3)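 Chronic study in diet-induced obese rats with daily oral dosing at 1 mg/kg (for some compounds 0.1 and 0.3 mg/kg as well). Body weight change and cumulative food intake suppression were measured relative to vehicle. The 14-day study ended 18 h after the day-14 dose; one study ended on day 13.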

[15] = Stability in phosphate buffer exposed to air assessed as degradation at pH 7.4 after 40 hrs; format: physicochemical; conditions: read-out: Activity
Outline: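 The compound was held in aqueous pH 7.4 phosphate buffer exposed to air for 40 h. The read-out was percent of material degraded to other products.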

[16] = Lipophilicity, log D of the compound; format: physicochemical; conditions: HPLC, pH 7.3
[17] = Metabolic stability in rat bile assessed as total recovery at 2 mg/kg, iv after 5 days; format: ADME, organism-based; set-up: dose 2 mg/kg, route intravenous; conditions: in vivo, 120 h
Outline: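 Radioactivity was collected in bile and urine for 120 h and expressed as percent of dose recovered.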

[18] = Metabolic stability in human liver microsomes assessed as compound remaining after 60 mins; format: ADME, Microsome; conditions: read-out: Activity
Outline: (§4)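 Liver microsomes (monkey, human, rat, dog) were incubated with compound for 60 min. The read-out was percent parent remaining over the incubation time course.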

[19] = Metabolic stability in monkey liver microsomes assessed as compound remaining after 60 mins; format: ADME, Macaca fascicularis, Microsome; conditions: cynomolgus monkey, read-out: Activity; outline: as §4
Rattus norvegicus [20] = experiment: Reduction of body weight in DIO rat assessed as weight change at 1 mg/kg, po daily measured 18 hrs post dose on day 14; format: functional; outline: as §3
[21] = Bioavailability in rhesus monkey; format: ADME, organism-based, Macaca mulatta; conditions: in vivo; outline: as §2
[22] = Half life in rhesus monkey; format: ADME, organism-based, Macaca mulatta; conditions: in vivo; outline: as §2
[23] = Plasma clearance in rhesus monkey; format: ADME, organism-based, Macaca mulatta; outline: as §2
Rattus norvegicus [24] = experiment: Suppression of food intake in DIO rat at 1 mg/kg, po measured 18 hrs post dose on day 14 relative to control

Chain of Cannabinoid receptor 1 (P21554 whole entry): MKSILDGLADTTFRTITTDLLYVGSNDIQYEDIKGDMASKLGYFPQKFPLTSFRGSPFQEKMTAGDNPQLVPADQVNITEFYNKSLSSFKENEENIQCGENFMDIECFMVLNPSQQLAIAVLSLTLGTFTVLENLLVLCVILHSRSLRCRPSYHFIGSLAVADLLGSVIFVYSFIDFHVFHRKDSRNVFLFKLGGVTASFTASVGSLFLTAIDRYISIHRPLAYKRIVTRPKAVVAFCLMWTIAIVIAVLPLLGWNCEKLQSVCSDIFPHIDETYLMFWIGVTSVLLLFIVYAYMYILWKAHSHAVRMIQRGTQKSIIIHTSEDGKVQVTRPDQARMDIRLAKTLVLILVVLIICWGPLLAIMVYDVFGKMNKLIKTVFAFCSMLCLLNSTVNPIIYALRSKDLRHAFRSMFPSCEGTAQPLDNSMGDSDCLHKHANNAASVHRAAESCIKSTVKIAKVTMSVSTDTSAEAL
Chain of Cannabinoid receptor 2 (P34972 whole entry): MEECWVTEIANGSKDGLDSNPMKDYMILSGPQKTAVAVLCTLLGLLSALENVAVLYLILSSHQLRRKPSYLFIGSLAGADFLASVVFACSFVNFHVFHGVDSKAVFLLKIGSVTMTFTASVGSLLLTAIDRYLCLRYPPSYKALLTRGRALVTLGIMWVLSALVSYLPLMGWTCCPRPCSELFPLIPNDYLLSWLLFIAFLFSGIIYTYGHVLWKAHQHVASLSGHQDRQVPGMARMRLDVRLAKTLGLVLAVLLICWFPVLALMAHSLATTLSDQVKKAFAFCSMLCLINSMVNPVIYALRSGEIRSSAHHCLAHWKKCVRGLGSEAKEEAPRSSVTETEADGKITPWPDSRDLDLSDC

## Nc1c(C(=O)c2ccccc2)oc2nc(-c3ccc(Cl)cc3Cl)c(-c3ccc(Cl)cc3)cc12
Cannabinoid receptor 1
  IC50: 3.5 nM
Cannabinoid receptor 2
  IC50: 440 nM

## CC(C)C(=O)c1oc2nc(-c3ccc(Cl)cc3Cl)c(-c3ccc(Cl)cc3)cc2c1N
Cannabinoid receptor 1
  IC50: 1.9 nM
Cannabinoid receptor 2
  IC50: 640 nM

## CC(C)C(=O)c1oc2nc(-c3ccccc3Cl)c(-c3ccc(Cl)cc3)cc2c1N
Cannabinoid receptor 1
  IC50: 1.7 nM
Cannabinoid receptor 2
  IC50: 1300 nM

## CC(=O)c1oc2nc(-c3ccc(Cl)cc3Cl)c(-c3ccc(Cl)cc3)cc2c1N
Cannabinoid receptor 1
  IC50: 56 nM
Cannabinoid receptor 2
  IC50: 1000 nM

## CN(C)C(=O)Nc1c(C(=O)C(C)(C)C)oc2nc(-c3ccccc3Cl)c(-c3ccc(Cl)cc3)cc12
Cannabinoid receptor 1
  IC50: 0.39 nM
Cannabinoid receptor 2
  IC50: 1970 nM

## CNCC(=O)Nc1c(C(=O)C(C)(C)C)oc2nc(-c3ccccc3Cl)c(-c3ccc(Cl)cc3)cc12
Cannabinoid receptor 1
  IC50: 1.2 nM
Cannabinoid receptor 2
  IC50: 3300 nM

## CC(C)(O)C(=O)c1oc2nc(-c3ccccc3Cl)c(-c3ccc(Cl)cc3)cc2c1N
Cannabinoid receptor 1
  IC50: 20 nM
Cannabinoid receptor 2
  IC50: 2100 nM

## CCC(=O)c1oc2nc(-c3ccc(Cl)cc3Cl)c(-c3ccc(Cl)cc3)cc2c1N
Cannabinoid receptor 1
  IC50: 17 nM
Cannabinoid receptor 2
  IC50: 360 nM

## CC(C)C(=O)c1oc2nc(-c3ccccc3Cl)c(-c3ccc(Cl)cc3)cc2c1NC(=O)CO
Rattus norvegicus [1]
  Activity: -7 g
Cannabinoid receptor 1
  IC50: 0.4 nM
Cannabinoid receptor 2
  IC50: 5100 nM
Rattus norvegicus [2]
  Activity: 37%
[3]
  bioavailability: 38%
[4]
  half-life: 3.3 h
[5]
  clearance: 20 mL/min/kg
[6]
  Kp at 4 h: 0.94
[7]
  concentration at 4 h: 150 nM
[8]
  concentration at 4 h: 160 nM
[9]
  bioavailability: 31%
[10]
  half-life: 52 h
[11]
  clearance: 4.9 mL/min/kg

## CC(C)(C)C(=O)c1oc2nc(-c3ccccc3Cl)c(-c3ccc(Cl)cc3)cc2c1N
Rattus norvegicus [1]
  Activity: -4 g
Cannabinoid receptor 1
  IC50: 4.3 nM
Cannabinoid receptor 2
  IC50: 1900 nM
Rattus norvegicus [2]
  Activity: 33%
[3]
  bioavailability: 100%
[4]
  half-life: 2.8 h
[5]
  clearance: 22 mL/min/kg
[6]
  Kp at 4 h: 2.3
[7]
  concentration at 4 h: 290 nM
[8]
  concentration at 4 h: 130 nM

## CCC(=O)c1oc2nc(-c3ccccc3Cl)c(-c3ccc(Cl)cc3)cc2c1N
Cannabinoid receptor 1
  IC50: 13 nM
Cannabinoid receptor 2
  IC50: 1000 nM

## CC(=O)Nc1c(C(C)=O)c(=O)n(C)c2nc(-c3ccc(Cl)cc3Cl)c(-c3ccc(Cl)cc3)cc12 [NAPHTHYRIDINONE]
[12]
  half-life: > 8 h
Rattus norvegicus [13]
  Activity: -68%

## CC(C)(C)C(=O)c1oc2nc(-c3ccc(Cl)cc3Cl)c(-c3ccc(Cl)cc3)cc2c1N
Rattus norvegicus [14]
  Activity: 5.3%
[15]
  degraded at 40 h: 40%
[16]
  logD: 6.7
[17]
  Activity: 41%
Rattus norvegicus [1]
  Activity: -5 g
Cannabinoid receptor 1
  IC50: 5.5 nM
Cannabinoid receptor 2
  IC50: 440 nM
Rattus norvegicus [2]
  Activity: 53%
[18]
  remaining at 1 h: 100%
[19]
  remaining at 1 h: 25%
[3]
  bioavailability: 59%
[4]
  half-life: 4.2 h
[5]
  clearance: 5.6 mL/min/kg
[6]
  Kp at 4 h: 1
[7]
  concentration at 4 h: 220 nM
[8]
  concentration at 4 h: 220 nM
[9]
  bioavailability: 63%
[10]
  half-life: 7.9 h
[11]
  clearance: 7.3 mL/min/kg
Rattus norvegicus [20]
  Activity: -3 g
[21]
  bioavailability: 11%
[22]
  half-life: 2.4 h
[23]
  clearance: 29 mL/min/kg
Rattus norvegicus [24]
  Activity: 19%

## CC(=O)Nc1c(C(=O)C(C)(C)C)oc2nc(-c3ccccc3Cl)c(-c3ccc(Cl)cc3)cc12
Cannabinoid receptor 1
  IC50: 0.58 nM
Cannabinoid receptor 2
  IC50: > 2000 nM

## CC(C)(C)C(=O)c1oc2nc(-c3ccccc3Cl)c(-c3ccc(Cl)cc3)cc2c1NC(=O)CO
Rattus norvegicus [14]
  Activity: 6%
[16]
  logD: 6
Rattus norvegicus [1]
  Activity: -6 g
Cannabinoid receptor 1
  IC50: 1.2 nM
Cannabinoid receptor 2
  IC50: 3400 nM
Rattus norvegicus [2]
  Activity: 24%
[3]
  bioavailability: 32%
[4]
  half-life: 3.5 h
[5]
  clearance: 10 mL/min/kg
[6]
  Kp at 4 h: 1.8
[7]
  concentration at 4 h: 86 nM
[8]
  concentration at 4 h: 49 nM
[9]
  bioavailability: 42%
[10]
  half-life: 11 h
[11]
  clearance: 3 mL/min/kg
Rattus norvegicus [20]
  Activity: -19 g
Rattus norvegicus [24]
  Activity: 19%
